Source: PubChem BioAssay (several laboratories)
H9c2 protect: modulators protecting cardiomyocytes from myocardial damage; H9c2 cardiomyocytes, H2O2 injury protection, ATPLite, 2 h; protection from H2O2 cell death, % at 20 µM; hit rate 0.63% among 360,000;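 active = compounds giving at least 50% protection of heart cells from peroxide-induced death in the single-dose screen, raw or plate-pattern-corrected value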
HKDC1 inh: HKDC1 (human) hexokinase inhibition; Q2TB90; recombinant HKDC1, G6PDH/diaphorase resazurin coupled fluorescence; inhibition, % at 20 µM; hit rate 0.16% among 340,000; AID 493160;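 active = inhibition above about 35% when tested at 20 µM, limit read from the data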
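Assay system: recombinant HKDC1 hexokinase; detection: coupled resazurin fluorescence, excitation 525 nm, emission 613 nm; benchmarks: DMSO-plus-enzyme-mix negative control, buffer-substituted positive control; compound dosing: single 20 µM dose; schedule: 90 min at room temperature in dark; also added: glucose plus 1 mM ATP as hexokinase substrates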
aDG glyco act: increases alpha dystroglycan glycosylation; Pro5-aDG cells, alpha-DG glycosylation AlphaScreen (IIH6); 0% Pro5, 100% B10-LARGE cell signal; activation, % at 10 µM; hit rate 0.22% among 360,000;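 active = activation of at least 8% versus controls, or a plate z-score of at least 8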;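 also: Pro5 are CHO cells carrying HIG-tagged alpha-DG that lacks glycosylation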
UCH37 inh: blocks the human deubiquitinase UCH37. Q9Y5K5. purified proteasome/UCH37, Ub-AMC cleavage fluorescence. inhibition, % (concentration not given with the values). hit rate 0.33% among 330,000. AID 588478;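 active = mean inhibition over replicate wells above about 20%, limit read from the data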
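Test system – human UCH37 enzyme supplied as purified proteasome complex · Incubation – 30 min preincubation with enzyme, 25 min cleavage at room temperature · Detection – AMC fluorescence from Ub-AMC cleavage, excitation 355 nm, emission 460 nm · Benchmarks – no-proteasome wells (full inhibition) and compound-free wells (no inhibition)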
PfG6PD inh: PfG6PD (Plasmodium falciparum) enzyme inhibition; PfGluPho enzyme, NADPH resazurin-diaphorase fluorescence; inhibition, % at 20 µM; hit rate 0.78% among 350,000; AID 504690;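 active = inhibition reaching at least a set limit at 20 µM in the primary screen, cut at about 59% in these data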
B2AR ag: activates human beta-2 adrenergic receptor causing internalization | P07550 | Am2.2-beta2AR cells, FAP receptor internalization, flow cytometry | response, % (test concentration not listed) | hit rate 0.43% among 340,000 | AID 504454;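 active = response above a set limit, near 3 SD of response in nonfluorescent compounds, cut at about 42% in these data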
Target sequence (P07550 whole entry, looked up): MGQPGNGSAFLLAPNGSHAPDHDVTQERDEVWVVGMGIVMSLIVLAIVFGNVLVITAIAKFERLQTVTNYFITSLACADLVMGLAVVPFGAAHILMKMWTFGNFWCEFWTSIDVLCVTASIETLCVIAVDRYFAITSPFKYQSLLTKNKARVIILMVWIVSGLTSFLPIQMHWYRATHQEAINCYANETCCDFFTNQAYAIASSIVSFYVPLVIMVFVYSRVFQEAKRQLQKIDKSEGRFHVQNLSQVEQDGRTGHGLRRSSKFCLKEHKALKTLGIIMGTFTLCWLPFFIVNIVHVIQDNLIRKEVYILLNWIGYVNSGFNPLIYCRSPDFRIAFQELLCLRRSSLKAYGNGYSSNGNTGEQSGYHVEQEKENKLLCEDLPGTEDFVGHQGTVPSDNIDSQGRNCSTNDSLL
Numbers stand for hits; 0 = inactive; - = no result given. A selection: hits, their analogues and other compounds. The true share with any hit is near 2.1%.

SMILES	H9c2 protect	HKDC1 inh	aDG glyco act	UCH37 inh	PfG6PD inh	B2AR ag
COc1cc2c(C#CCCCO)c(-c3ccsc3)oc(=O)c2cc1OC	68	0	0	0	0	0
Cc1nnc2ccc(-c3cccc(NC(=O)c4ccc(Br)o4)c3)nn12	0	0	0	0	0	0
CCN(CC)c1ccc2cc(-c3nnc(-c4ccncc4)o3)c(=O)oc2c1	65	0	0	0	0	0
CCC(=NNC(=O)c1cc(C)nc2ccccc12)c1ccc(C)s1	-	-	-	0	-	-
Cc1[nH]c2ccccc2c1/C=N/Nc1nc(Nc2ccccc2)nc(N2CCOCC2)n1	59.5	0	0	-	0	0
CC(=O)N1CCN(Cc2nc3cc(NC(=O)c4ccccc4)ccc3n2C)CC1	0	0	0	0	0	0
Cc1sc2nc(CSCC(=O)N(C)c3ccccc3)[nH]c(=O)c2c1C	66	0	0	0	0	0
NC(=O)CC(NC(=O)Cc1ccc(Cl)cc1)c1ccc(NC2CCCCCCC2)c([N+](=O)[O-])c1 (stereo not given)	0	0	0	0	0	0
O=C(Cc1ccc(Br)cc1)NN=Cc1cccnc1	-	-	-	0	-	-
CC(=O)NN=C(C)CC(=O)Nc1cccc(C(F)(F)F)c1	-	-	-	0	-	-
C=CCOc1ccc(/C(O)=C2\C(=O)C(=O)N(CCN(C)C)C2c2cccs2)cc1 (stereo not given)	0	0	0	24	0	0
CC(C)OC(=S)NC(=NS(=O)(=O)c1ccccc1)c1ccccc1	-	-	-	0	-	-
O=C(NN=Cc1ccc2c(c1)OCO2)C(=O)Nc1ccccc1	-	-	-	0	-	-
COc1cc(C(=O)N/N=C(\c2ccccc2)c2ccccn2)cc(OC)c1OC	78.0	0	0	-	0	0
O=C(OCc1cc(=O)n2ccsc2n1)c1ccc(O)cc1O	64	0	0	0	0	0
CC(=NNC(=O)c1c(Cl)c(C)nn1C)c1cccc(NC(=O)COc2ccc(Cl)cc2)c1	-	-	-	0	-	-
CCOC(=O)C1CCN(c2cc3c(cc2NC(=O)c2ccccc2Cl)n(C)c(=O)n3C)CC1	56	0	0	0	0	0
CN(C)c1ccc(C=Nc2ccccc2)cc1	0	0	0	0	0	0
CC(NC(=O)COc1ncnc2cc([N+](=O)[O-])ccc12)c1ccccc1 (stereo not given)	0	0	0	0	0	0
CC(C)(C)OC(=O)C[C@@H]1C/C=C\C[C@@H](CC(=O)N[C@@H](CO)Cc2ccccc2)C(=O)NC[C@@H](c2ccccc2)OC1=O	65	0	0	0	0	0
CC(C)(C)NC(=O)CSc1nc2ccc(NC(=O)CSc3nnnn3Cc3ccccc3)cc2s1	0	0	5.7	0	0	0
Nn1cnnc1NN=Cc1ccc(Cl)cc1Cl	-	-	-	0	-	-
COc1cc(NC(=O)c2cc(-c3ccccc3)on2)cc(OC)c1OC	0	0	0	0	0	0
CCOC(=O)C1=C(C)c2ccccc2N(C(=O)OC)C1(C)C(=O)OCC (stereo not given)	0	0	0	0	60.9	0
O=C(N/N=C/c1ccccc1O)C1SCCCS1	70	0	0	-	0	0
SMILES	H9c2 protect	HKDC1 inh	aDG glyco act	UCH37 inh	PfG6PD inh	B2AR ag
CCN(C[C@H]1N[C@@](C)(C(=O)OC)[C@H]2C(=O)N(Cc3ccccc3)C(=O)[C@@H]12)C(=O)c1ccc(C(C)(C)C)cc1	57	0	0	0	0	0
COc1cc(CNn2c(C)n[nH]c2=S)cc(Cl)c1OCc1ccc(F)cc1	0	0	0	0	0	0
C[C@@H]1CN([C@H](C)CO)S(=O)(=O)c2ccc(C#Cc3ccccc3F)cc2O[C@H]1CN(C)C(=O)c1ccc2c(c1)OCO2	106	-	0	-	0	-
CCOC(=O)c1c(N2C(=O)C=CC2=O)sc(C)c1C	0	0	0	0	67	0
C(=NNc1nc2ccccc2s1)c1ccc2c(c1)OCO2	-	-	-	0	-	-
COc1cccc(C=NNc2nnc(C)n2N)c1OCc1ccccc1Cl	-	-	-	0	-	-
Cc1cc(C)n(CCC(=O)N/N=C/c2ccccc2O)n1	54	0	0	-	0	0
C=CCn1c(-c2ccccc2)c[nH]c1=S	0	0	0	0	0	0
Cc1ccc(C=NNC(=O)CN2CCN(Cc3ccccc3)CC2)o1	-	-	-	0	-	-
N=C1/C(=C\c2ccc(-c3cccc(Cl)c3)o2)C(=O)N=C2SC=C(c3ccccc3)N12	0	0	0	0	0	57
CC(=NO)c1ccccc1C(=O)O	-	-	-	0	-	-
CCOC(=O)c1c(C)nc2c(c1-c1ccccc1)C(=O)c1ccccc1-2	0	0	0	0	0	0
CCN(Cc1cc2ccccc2[nH]c1=O)S(=O)(=O)c1ccc(OC)cc1	0	0	0	0	0	0
Cc1nc2sc3c(c2c(=O)[nH]1)CCC3	0	0	0	0	0	0
Cc1cc(=O)c2c(O)c(O)ccc2o1	50	0	0	0	0	0
Cc1ccc(-c2cc(C(=O)NN=Cc3ccccc3)n[nH]2)o1	-	-	-	0	-	-
COc1ccc(CNc2ccc3cn[nH]c3c2)c(OC)c1OC	0	0	0	22	0	0
O=C(C[C@@H]1C/C=C/CC[C@@H](Cc2ccc(F)cc2)C(=O)O[C@@H](c2ccccc2)CNC1=O)NCCO	59	0	0	0	0	0
CC(=O)c1cccc(-c2ccc3c(=O)[nH]c(Nc4ccccc4)cc3c2)c1	0	0	0	31	0	0
COc1ccc(/C(O)=C2\C(=O)C(=O)N(CCN(C)C)C2c2cccc(OC)c2OC)cc1 (stereo not given)	0	0	0	0	0	0
O=C1C=CC(=O)N1c1ccc(OC(F)F)cc1	0	0	0	0	87	0
Cc1ccc(-c2cc(C(=O)NN=Cc3c(C)nn(C)c3C)c3ccccc3n2)c(C)c1	-	-	-	0	-	-
COc1ccc(C=NNC(=O)CC(=O)NN=Cc2ccc(OC)cc2)cc1	-	-	-	0	-	-
CCN(CC)CCn1c2ccccc2c2n[nH]c(=S)nc21	0	0	0	0	63.7	0
CCCCCCSc1cccc(-c2nc3cc(C)ccn3c2NC2CCCCC2)c1	0	0	0	-	0	0
O=C(Nc1nc(-c2cc(F)ccc2F)cs1)C1=NN(c2ccccc2)C(=O)CC1	51.2	0	0	0	0	0
O=C(CCc1nc2ccccc2c(=O)[nH]1)NNC(=O)c1ccccc1Cl	56	0	0	0	0	0
